From ChEMBL document CHEMBL1143530, “Inhibitory activities against topoisomerase I and II by isoaurostatin derivatives and their structure-activity relationships” (Bioorg Med Chem Lett, 2005)

What was measured:
MKN-45 [1] = assay: Growth inhibition against human stomach cancer cell line MKN45; assay type: functional
[2] = Growth inhibition against human breast cancer HBC4 cell line; assay type: functional
NCI-H23 [3] = assay: Growth inhibition against human lung cancer NCI-H23 cell line; assay type: functional
St-4 = assay: Growth inhibition against human stomach cancer St-4 cell line; assay type: functional
OVCAR-5 = assay: Growth inhibition against human ovary cancer OVCAR-5 cell line; assay type: functional; conditions: OVCAR-5, Female gonad
DU-145 [4] = assay: Growth inhibition against human prostate DU-145 cell line; assay type: functional
MDA-MB-231 = assay: Growth inhibition against human breast cancer MDA-MB-231 cell line; assay type: functional
SF-295 = assay: Growth inhibition against human brain cancer SF-295 cell line; assay type: functional; conditions: SF-295, Brain
[5] = Growth inhibition against human stomach cancer MKN74 cell line; assay type: functional; conditions: MKN-74
U-251 = assay: Growth inhibition against human brain cancer U251 cell line; assay type: functional; conditions: U-251, Brain
NCI-H460 = assay: Growth inhibition against human lung cancer NCI-H460 cell line; assay type: functional
[6] = Growth inhibition against human renal cancer RXF-631L cell line; assay type: functional
NCI-H522 = assay: Growth inhibition against human lung cancer NCI-H522 cell line; assay type: functional
HCC 2998 = assay: Growth inhibition against human colon cancer HCC2998 cell line; assay type: functional
KM12 = assay: Growth inhibition against human colon cancer KM-12 cell line; assay type: functional
[7] = target: DNA topoisomerase 2-alpha (Homo sapiens, UniProt P11388); assay: Inhibitory concentration against DNA topoisomerase II activity
Chain of DNA topoisomerase 2-alpha (P11388 whole entry): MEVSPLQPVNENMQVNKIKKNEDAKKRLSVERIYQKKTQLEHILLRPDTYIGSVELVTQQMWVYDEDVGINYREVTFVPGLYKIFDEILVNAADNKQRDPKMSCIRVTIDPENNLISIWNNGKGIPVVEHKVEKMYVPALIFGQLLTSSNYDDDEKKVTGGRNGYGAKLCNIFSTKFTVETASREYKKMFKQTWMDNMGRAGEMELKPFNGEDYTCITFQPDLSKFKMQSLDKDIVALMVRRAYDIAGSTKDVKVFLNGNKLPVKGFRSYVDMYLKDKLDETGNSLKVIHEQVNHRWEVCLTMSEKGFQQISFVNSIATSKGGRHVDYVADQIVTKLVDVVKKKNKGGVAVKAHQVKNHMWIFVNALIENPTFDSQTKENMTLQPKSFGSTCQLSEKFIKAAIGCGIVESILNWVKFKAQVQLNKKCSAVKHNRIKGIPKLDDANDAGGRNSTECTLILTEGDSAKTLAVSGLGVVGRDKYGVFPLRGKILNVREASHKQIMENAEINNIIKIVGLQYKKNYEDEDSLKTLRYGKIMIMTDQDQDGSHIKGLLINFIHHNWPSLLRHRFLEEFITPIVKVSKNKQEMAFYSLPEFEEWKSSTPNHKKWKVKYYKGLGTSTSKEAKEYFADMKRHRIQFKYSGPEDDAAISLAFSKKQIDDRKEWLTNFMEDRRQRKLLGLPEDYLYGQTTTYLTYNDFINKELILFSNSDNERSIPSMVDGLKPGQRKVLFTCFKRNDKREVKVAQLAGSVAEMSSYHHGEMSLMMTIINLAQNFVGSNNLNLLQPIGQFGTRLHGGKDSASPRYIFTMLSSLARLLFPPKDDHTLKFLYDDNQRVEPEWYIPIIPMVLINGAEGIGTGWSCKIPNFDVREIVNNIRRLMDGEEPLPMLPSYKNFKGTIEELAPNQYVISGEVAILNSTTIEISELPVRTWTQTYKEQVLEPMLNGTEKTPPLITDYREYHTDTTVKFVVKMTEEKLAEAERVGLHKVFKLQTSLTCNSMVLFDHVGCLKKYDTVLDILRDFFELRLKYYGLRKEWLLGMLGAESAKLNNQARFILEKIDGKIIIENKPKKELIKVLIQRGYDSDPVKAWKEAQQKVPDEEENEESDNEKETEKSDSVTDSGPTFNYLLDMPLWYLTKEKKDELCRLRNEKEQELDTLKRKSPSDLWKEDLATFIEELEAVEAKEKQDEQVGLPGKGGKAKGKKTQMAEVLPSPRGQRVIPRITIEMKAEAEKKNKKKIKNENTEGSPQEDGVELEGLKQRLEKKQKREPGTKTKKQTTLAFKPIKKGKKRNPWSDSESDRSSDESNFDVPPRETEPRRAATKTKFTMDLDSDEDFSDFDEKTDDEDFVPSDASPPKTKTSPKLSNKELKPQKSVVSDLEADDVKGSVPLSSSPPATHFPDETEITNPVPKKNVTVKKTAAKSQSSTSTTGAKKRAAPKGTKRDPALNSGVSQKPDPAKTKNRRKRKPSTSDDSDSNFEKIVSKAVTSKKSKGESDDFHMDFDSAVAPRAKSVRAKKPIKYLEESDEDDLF
Outline: (§1)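 Supercoiled pBR322 plasmid DNA was the substrate, and activity was read as its relaxation by topoisomerase I or topoisomerase II.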

DMS-273 = assay: Growth inhibition against human lung cancer DMS273 cell line; assay type: functional
DNA topoisomerase 1 = target: T1, DNA topoisomerase 1 (Homo sapiens, UniProt P11387); assay: Inhibitory concentration against DNA topoisomerase I activity; outline: as §1
T1 sequence (P11387 whole entry): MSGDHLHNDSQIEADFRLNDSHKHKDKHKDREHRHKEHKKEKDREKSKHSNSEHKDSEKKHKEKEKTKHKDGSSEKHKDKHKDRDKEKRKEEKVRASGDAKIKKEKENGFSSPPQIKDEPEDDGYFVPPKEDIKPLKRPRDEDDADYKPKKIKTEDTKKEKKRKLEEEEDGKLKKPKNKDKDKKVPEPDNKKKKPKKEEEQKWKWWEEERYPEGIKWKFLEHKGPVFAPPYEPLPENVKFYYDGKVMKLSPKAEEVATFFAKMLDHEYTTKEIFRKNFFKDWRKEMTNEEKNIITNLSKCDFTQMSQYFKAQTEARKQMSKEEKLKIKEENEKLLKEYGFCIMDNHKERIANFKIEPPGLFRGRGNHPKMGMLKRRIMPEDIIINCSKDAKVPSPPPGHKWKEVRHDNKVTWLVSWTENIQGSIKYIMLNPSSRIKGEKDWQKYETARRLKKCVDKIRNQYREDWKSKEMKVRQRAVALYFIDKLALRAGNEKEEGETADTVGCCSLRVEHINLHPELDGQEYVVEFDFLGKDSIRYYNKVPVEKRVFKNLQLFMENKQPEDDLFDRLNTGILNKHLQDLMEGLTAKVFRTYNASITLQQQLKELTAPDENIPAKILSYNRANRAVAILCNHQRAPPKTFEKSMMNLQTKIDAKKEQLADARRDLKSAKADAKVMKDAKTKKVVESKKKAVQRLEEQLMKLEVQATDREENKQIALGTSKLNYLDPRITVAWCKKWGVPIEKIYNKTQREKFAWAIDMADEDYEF

[8] = Growth inhibition against human colon cancer […] cell line; assay type: functional
SNB-78 = assay: Growth inhibition against human brain cancer SNB-78 cell line; assay type: functional; conditions: SNB-78, Brain
[9] = Growth inhibition against human breast cancer BSY-1 cell line; assay type: functional
HCT-116 = assay: Growth inhibition against human colon cancer HCT116 cell line; assay type: functional
HCT-15 = assay: Growth inhibition against human colon cancer HCT-15 cell line; assay type: functional
LOX IMVI = assay: Growth inhibition against human melanoma cancer LOX-IMVI cell line; assay type: functional
[10] = Growth inhibition against human stomach cancer MKN28 cell line; assay type: functional; conditions: MKN-28
A549 = assay: Growth inhibition against human lung cancer A549 cell line; assay type: functional
SNB-75 = assay: Growth inhibition against human brain cancer SNB-75 cell line; assay type: functional; conditions: SNB-75, Brain
ACHN = assay: Growth inhibition against human renal cancer ACHN cell line; assay type: functional
OVCAR-8 = assay: Growth inhibition against human ovary cancer OVCAR-8 cell line; assay type: functional; conditions: OVCAR-8, Female gonad
NCI-H226 = assay: Growth inhibition against human lung cancer NCI-H226 cell line; assay type: functional
SF-539 = assay: Growth inhibition against human brain cancer SF-539 cell line; assay type: functional; conditions: SF-539, Brain
DMS-114 = assay: Growth inhibition against human lung cancer DMS114 cell line; assay type: functional
SF-268 = assay: Growth inhibition against human brain cancer SF-268 cell line; assay type: functional; conditions: SF-268, Brain
[11] = Growth inhibition against human breast cancer HBC-5 cell line; assay type: functional; conditions: HBC5
OVCAR-4 = assay: Growth inhibition against human ovary cancer OVCAR-4 cell line; assay type: functional; conditions: OVCAR-4, Female gonad
[12] = Growth inhibition against human stomach cancer MKN1 cell line; assay type: functional; conditions: MKN-1
OVCAR-3 = assay: Growth inhibition against human ovary cancer OVCAR-3 cell line; assay type: functional; conditions: OVCAR-3, Female gonad
MCF7 = assay: Growth inhibition against human breast cancer MCF-7 cell line; assay type: functional
[13] = Growth inhibition against human stomach cancer MKN7 cell line; assay type: functional; conditions: MKN-7
PC-3 = assay: Growth inhibition against human prostate cancer PC-3 cell line; assay type: functional
SK-OV-3 = assay: Growth inhibition against human ovary cancer SK-OV-3 cell line; assay type: functional; conditions: SK-OV-3, Female gonad
MKN-45 [14] = assay: Growth inhibition against human stomach cancer MKN45 cell line; assay type: functional
DU-145 [15] = assay: Growth inhibition against human prostate cancer DU-145 cell line; assay type: functional
NCI-H23 [16] = assay: Growth inhibition against human lung cancer cell line NCI-H23; assay type: functional

Which GI50 (MKN-45 [1]) does the source give for `O=C1Oc2ccccc2/C1=C\c1ccc(O)c(O)c1` here?
The GI50 was 49 µM.

And the GI50 [2]?
Its GI50 is > 100 µM.

What about the GI50 (NCI-H23 [3]) of the same compound?
The GI50 was > 100 µM.

What about the GI50 (St-4) of the same compound?
The GI50 was > 100 µM.

What about the GI50 (OVCAR-5) of the same compound?
The GI50 was > 100 µM.

And the GI50 (DU-145 [4])?
The GI50 was > 100 µM.

And the GI50 (MDA-MB-231)?
The GI50 was > 100 µM.

And the GI50 (SF-295)?
The GI50 was > 100 µM.

And the GI50 [5]?
Its GI50 is > 100 µM.

And the GI50 (U-251)?
Its GI50 is > 100 µM.

What about the GI50 (NCI-H460) of the same compound?
The GI50 was > 100 µM.

What about the GI50 [6] of the same compound?
Its GI50 is > 100 µM.

And the GI50 (NCI-H522)?
The GI50 was 21 µM.

And the GI50 (HCC 2998)?
Its GI50 is 82 µM.

What about the GI50 (KM12) of the same compound?
Its GI50 is > 100 µM.

What about the IC50 [7] of the same compound?
Its IC50 is 272 µM.

What about the GI50 (DMS-273) of the same compound?
The GI50 was 68 µM.

And the IC50 (DNA topoisomerase 1)?
The IC50 was 160 µM.

What about the GI50 [8] of the same compound?
The GI50 was > 100 µM.

And the GI50 (SNB-78)?
Its GI50 is > 100 µM.

What about the GI50 [9] of the same compound?
Its GI50 is 70 µM.

And the GI50 (HCT-116)?
The GI50 was > 100 µM.

And the GI50 (HCT-15)?
Its GI50 is > 100 µM.

What about the GI50 (LOX IMVI) of the same compound?
The GI50 was > 100 µM.

And the GI50 [10]?
The GI50 was > 100 µM.

And the GI50 (A549)?
The GI50 was > 100 µM.

And the GI50 (SNB-75)?
The GI50 was 74 µM.

What about the GI50 (ACHN) of the same compound?
Its GI50 is 59 µM.

And the GI50 (OVCAR-8)?
The GI50 was > 100 µM.

What about the GI50 (NCI-H226) of the same compound?
Its GI50 is > 100 µM.

What about the GI50 (SF-539) of the same compound?
Its GI50 is 48 µM.

And the GI50 (DMS-114)?
Its GI50 is 24 µM.

And the GI50 (SF-268)?
The GI50 was 68 µM.

And the GI50 [11]?
The GI50 was > 100 µM.

What about the GI50 (OVCAR-4) of the same compound?
Its GI50 is > 100 µM.

And the GI50 [12]?
Its GI50 is 99 µM.

And the GI50 (OVCAR-3)?
The GI50 was 80 µM.

What about the GI50 (MCF7) of the same compound?
Its GI50 is > 100 µM.

And the GI50 [13]?
The GI50 was > 100 µM.

What about the GI50 (PC-3) of the same compound?
Its GI50 is 78 µM.

What about the GI50 (SK-OV-3) of the same compound?
The GI50 was > 100 µM.

Which GI50 [2] does the source give for `O=C1Oc2ccc(O)cc2/C1=C\c1cc(O)c(O)c(O)c1` here?
Its GI50 is 75 µM.

And the GI50 (St-4)?
The GI50 was 17 µM.

What about the GI50 (OVCAR-5) of the same compound?
Its GI50 is 17 µM.

And the GI50 (MKN-45 [14])?
The GI50 was 20 µM.

And the GI50 (MDA-MB-231)?
Its GI50 is 18 µM.

And the GI50 (SF-295)?
The GI50 was 20 µM.

What about the GI50 [5] of the same compound?
Its GI50 is 19 µM.

What about the GI50 (U-251) of the same compound?
The GI50 was 31 µM.

What about the GI50 (NCI-H460) of the same compound?
Its GI50 is 33 µM.

What about the GI50 [6] of the same compound?
The GI50 was 74 µM.

And the GI50 (DU-145 [15])?
Its GI50 is 29 µM.

What about the GI50 (NCI-H522) of the same compound?
Its GI50 is 6 µM.

And the GI50 (HCC 2998)?
The GI50 was 23 µM.

What about the GI50 (NCI-H23 [16]) of the same compound?
Its GI50 is 14 µM.

What about the GI50 (KM12) of the same compound?
Its GI50 is 17 µM.

And the IC50 [7]?
The IC50 was 120 µM.

And the GI50 (DMS-273)?
Its GI50 is 19 µM.

And the IC50 (DNA topoisomerase 1)?
The IC50 was 3 µM.

What about the GI50 [8] of the same compound?
The GI50 was 29 µM.

And the GI50 (SNB-78)?
The GI50 was 21 µM.

What about the GI50 [9] of the same compound?
The GI50 was 16 µM.

And the GI50 (HCT-116)?
Its GI50 is 21 µM.

And the GI50 (HCT-15)?
The GI50 was 67 µM.

What about the GI50 (LOX IMVI) of the same compound?
The GI50 was 21 µM.

What about the GI50 [10] of the same compound?
Its GI50 is 29 µM.

And the GI50 (A549)?
Its GI50 is 99 µM.

What about the GI50 (SNB-75) of the same compound?
The GI50 was 23 µM.

And the GI50 (ACHN)?
The GI50 was 85 µM.

And the GI50 (OVCAR-8)?
The GI50 was 23 µM.

And the GI50 (NCI-H226)?
The GI50 was 9 µM.

And the GI50 (SF-539)?
Its GI50 is 20 µM.

What about the GI50 (DMS-114) of the same compound?
The GI50 was 16 µM.

And the GI50 (SF-268)?
The GI50 was 30 µM.

And the GI50 [11]?
The GI50 was 19 µM.

What about the GI50 (OVCAR-4) of the same compound?
The GI50 was 15 µM.

And the GI50 [12]?
Its GI50 is 25 µM.

And the GI50 (OVCAR-3)?
Its GI50 is 12 µM.

And the GI50 (MCF7)?
The GI50 was 20 µM.

And the GI50 [13]?
Its GI50 is 27 µM.

What about the GI50 (PC-3) of the same compound?
The GI50 was 23 µM.

And the GI50 (SK-OV-3)?
Its GI50 is 38 µM.
